Experimental data from ChEMBL document CHEMBL1129385, “Aspartic acid conjugates of 2-(3,4-dichlorophenyl)-N-methyl-N-[(1S)-1(3-aminophenyl)-2-(1-pyrrolidi nyl) ethyl]acetamide: kappa opioid receptor agonists with limited access to the central nervous system” (J Med Chem, 1996).

Key:
Cavia porcellus = species: Cavia porcellus; assay: Compound was tested for their agoinst potencies on the electrically stimulated Guinea pig ileal longitudinal muscle preparation.; assay type: functional; conditions: Muscle tissue
Mus musculus [1] = assay: Compound was evaluated for Antinociceptive potencies in mice for in vivo activity Mouse abdominal stretch assay by icv administration; assay type: functional; conditions: Abdomen, central
Mus musculus [2] = assay: Compound was evaluated for Antinociceptive potencies in mice for in vivo activity in mouse tail-flick by icv administration; assay type: functional; conditions: central
Mus musculus [3] = assay: Compound was evaluated for Antinociceptive potencies in mice for in vivo activity in mouse tail-flick by iv administration; assay type: functional
Mus musculus [4] = species: Mus musculus; assay: Compound was tested for their agoinst potencies on the electrically stimulated mouse vas deferens.; assay type: functional
Mu-type opioid receptor = Mu-type opioid receptor (Cavia porcellus, UniProt P97266); assay: Compound was tested for the binding affinity and selectivity by competitive inhibition of radioligands on opioid Mu receptor in guinea pig brain membranes; assay type: cell membranes, Membrane
Procedure, shortened: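 Competition binding in guinea pig brain membranes for μ opioid sites against 2 nM [³H]DAMGO, using a modified Werling method. Ki values are arithmetic means of three experiments.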

[5] = target: T1, Kappa-type opioid receptor (Cavia porcellus, UniProt P41144); assay: Compound was tested for the binding affinity and selectivity by competitive inhibition of radioligands on opioid kappa receptor in guinea pig brain membranes; assay type: cell membranes, Membrane
Procedure, shortened: (§1)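 Competition binding in guinea pig brain membranes for κ opioid sites against 1 nM [³H]U69,593, using a modified Werling method. Ki values are arithmetic means of three experiments.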

Mus musculus [6] = assay: Peak time for Antinociception Tail-flick(min) by icv administration in mice.; assay type: functional
Mus musculus [7] = assay: Peak time for Antinociception Tail-flick(min) by iv administration in mice.; assay type: functional
Mus musculus [8] = assay: Peak time for Antinociception writhing(min) by icv administration in mice.; assay type: functional
Mus musculus [9] = assay: Peak time for Antinociception writhing(min) by iv administration in mice.; assay type: functional
Mus musculus [10] = assay: Compound was evaluated for Antinociceptive potencies in mice for in vivo activity in Analgesic activity in the second phase of the mouse formalin assay by iv administration; assay type: functional
[11] = target: T1, Kappa-type opioid receptor; assay: Compound was tested for the binding affinity and selectivity by competitive inhibition of radioligands on Opioid receptor kappa 1 in guinea pig brain membranes; assay type: cell membranes, Membrane; procedure, shortened: as §1

CN(C(=O)Cc1ccc(Cl)c(Cl)c1)[C@H](CN1CCCC1)c1cccc(NC(=O)[C@@H](N)CC(=O)O)c1
IC50 (Cavia porcellus): 0.84 nM
ED50 (Mus musculus [1]): 0.0068 µmol/kg
ED50 (Mus musculus [2]): 0.335 µmol/kg
ED50 (Mus musculus [3]): 0.85 µmol/kg
IC50 (Mus musculus [4]): 2.49 nM
Ki (Mu-type opioid receptor): 462 nM
Ki [5]: 0.34 nM
Time (Mus musculus [6]): 30 min
Time (Mus musculus [7]): 20 min
Time (Mus musculus [8]): 10 min
Time (Mus musculus [9]): 10 min
ED50 (Mus musculus [10]): 0.01 µmol/kg

CN(C(=O)Cc1ccc(Cl)c(Cl)c1)[C@H](CN1CCCC1)c1cccc(NC(=O)C[C@H](N)C(=O)O)c1
IC50 (Cavia porcellus): 0.55 nM
ED50 (Mus musculus [1]): 0.011 µmol/kg
ED50 (Mus musculus [2]): 0.502 µmol/kg
ED50 (Mus musculus [3]): 5.12 µmol/kg
IC50 (Mus musculus [4]): 6.36 nM
Time (Mus musculus [6]): 30 min
Time (Mus musculus [7]): 30 min
Time (Mus musculus [8]): 30 min
Time (Mus musculus [9]): 10 min

CN(C(=O)Cc1ccc(Cl)c(Cl)c1)[C@H](CN1CCCC1)c1cccc(NC(=O)[C@H](N)CC(=O)O)c1
IC50 (Cavia porcellus): 4.59 nM
ED50 (Mus musculus [1]): 0.046 µmol/kg
IC50 (Mus musculus [4]): 4.06 nM
Ki (Mu-type opioid receptor): 280 nM
Ki [11]: 1.2 nM
Time (Mus musculus [8]): 10 min
Time (Mus musculus [9]): 10 min
ED50 (Mus musculus [10]): 1.05 µmol/kg
